Test results: ChEMBL document CHEMBL3425481, “Design, synthesis and anticancer activity of matrine-1H-1,2,3-triazole-chalcone conjugates” (Bioorg Med Chem Lett, 2015)

Legend:
Mus musculus = experiment: Toxicity in human A549 cells xenografted Balb/ca-nu mouse assessed as effect on body weight at 2.5 to 10 mg/kg, iv dosed every 3 days for total of 7 dosing rounds measured on day 10 to day 20 after treatment; type: organism-based; design: dose 2.5-10 mg/kg, route intravenous; conditions: in vivo, 72 h
Outline: (§1)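 A549 xenograft in mice, dosed by tail vein injection every 3 days; vehicle saline plus 0.2% Tween 80. n = 8 per treatment group, 6 in the vehicle group. Mean ± SE.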

A549 [1] = experiment: Antitumor activity against human A549 cells xenografted in Balb/ca-nu mouse assessed as tumor growth inhibition at 10 mg/kg, iv dosed every 3 days for total of 7 dosing rounds measured on day 14 after treatment; type: functional; conditions: read-out: TGI; outline: as §1
A549 [2] = experiment: Antitumor activity against human A549 cells xenografted in Balb/ca-nu mouse assessed as tumor growth inhibition at 2.5 mg/kg, iv dosed every 3 days for total of 7 dosing rounds measured on day 18 after treatment; type: functional; conditions: read-out: TGI; outline: as §1
A549 [3] = experiment: Antitumor activity against human A549 cells xenografted in Balb/ca-nu mouse assessed as tumor growth inhibition at 5 mg/kg, iv dosed every 3 days for total of 7 dosing rounds measured on day 10 after treatment; type: functional; conditions: read-out: TGI; outline: as §1
A549 [4] = experiment: Antitumor activity against human A549 cells xenografted in Balb/ca-nu mouse assessed as tumor growth inhibition at 10 mg/kg, iv dosed every 3 days for total of 7 dosing rounds measured on day 16 after treatment; type: functional; conditions: read-out: TGI; outline: as §1
[5] = Antiproliferative activity against human Bel7402 cells assessed as inhibition of cell proliferation incubated for 48 hrs by CCK8 assay; type: functional, cell-based; conditions: Bel-7402, 48 h
Outline: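 Human A549 lung, Hela cervical, Bel-7402 hepatocellular and MCF-7 breast cancer cells, plus mouse embryo fibroblast NIH3T3, tested for anti-proliferative activity by CCK-8 assay. For the matrine combination tests, the chalcone and matrine were used at a 1:1 molar ratio; values given as IC50.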

A549 [6] = experiment: Antitumor activity against human A549 cells xenografted in Balb/ca-nu mouse assessed as tumor growth inhibition at 2.5 mg/kg, iv dosed every 3 days for total of 7 dosing rounds measured on day 16 after treatment; type: functional; conditions: read-out: TGI; outline: as §1
A549 [7] = experiment: Potency index, ratio of IC50 for 5-fluorouracil to IC50 for compound against human A549 cells incubated for 48 hrs by CCK8 assay; type: functional
A549 [8] = experiment: Antitumor activity against human A549 cells xenografted in Balb/ca-nu mouse assessed as tumor growth inhibition at 5 mg/kg, iv dosed every 3 days for total of 7 dosing rounds measured on day 14 after treatment; type: functional; conditions: read-out: TGI; outline: as §1

With `O=C(/C=C/c1cccc(Cl)c1)c1ccc(OCc2cn([C@H]3CC(=O)N4C[C@@H]5CCCN6CCC[C@@H]([C@H]56)[C@H]4C3)nn2)cc1O` as the compound, how does the Activity (Mus musculus) read?
Its Activity is “Non-toxic”.

What about the inhibition in vivo at 10 mg/kg (A549 [1]) of the same compound?
The inhibition in vivo at 10 mg/kg was 78.8%.

What about the inhibition in vivo at 2.5 mg/kg (A549 [2]) of the same compound?
Its inhibition in vivo at 2.5 mg/kg is 38.8%.

And the inhibition in vivo at 5 mg/kg (A549 [3])?
Its inhibition in vivo at 5 mg/kg is 29%.

And the inhibition in vivo at 10 mg/kg (A549 [4])?
The inhibition in vivo at 10 mg/kg was 83.7%.

What about the IC50 [5] of the same compound?
The IC50 was 5.6 µM.

What about the inhibition in vivo at 2.5 mg/kg (A549 [6]) of the same compound?
The inhibition in vivo at 2.5 mg/kg was 33.2%.

And the “Ratio IC50” value (A549 [7])?
Its value is 8.

What about the inhibition in vivo at 5 mg/kg (A549 [8]) of the same compound?
The inhibition in vivo at 5 mg/kg was 45.9%.
